Data taken from PubChem BioAssay AID2805 (Sanford-Burnham Center for Chemical Genomics, 2010).
About 780 (0.24%) of roughly 330,000 compounds were called active.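 The calls were made as follows: active = activation factor of at least 2 at 20 µM; inactive = the rest.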 The entries come from a sample that favours actives as a whole.

Each compound was assayed on intestinal alkaline phosphatase [Mus musculus] (assay: mouse intestinal phosphatase enzyme activation – biochemical, luminescence, uHTS, primary screen (AID 2805)). Conditions: muIAP, CDP-Star luminescence, 30 min, at 10 µM, active compounds read high.
How it was run: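 Assay system: mouse IAP enzyme; reagent: chemiluminescent substrate CDP-Star; dosing: test compounds delivered from DMSO solution; schedule: 30 min at room temperature; measured by: luminescence from enzymatic CDP-Star hydrolysis; controls: DMSO-only wells and no-enzyme negative control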

| Compound | activation factor |
| --- | --- |
| O=C1NC(=O)C(C/C=C/c2ccccc2)C(=O)N1 | 0.991 (inactive) |
| C=CCn1c(O)c(/C=N/N2CCOCC2)c(=O)[nH]c1=S | 1.03 (inactive) |
| N#CC1=C(N)Oc2c(c(=O)oc3ccccc23)C1c1ccccc1OC(=O)c1cccs1 (stereo not given) | 0.989 (inactive) |
| O=C1C2(Cl)C3(Cl)C4(Cl)C(Cl)(Cl)C5(Cl)C3(Cl)C1(Cl)C5(Cl)C24Cl (stereo not given) | 0.917 [1 = vehicle-only enzyme signal, 0 = enzyme-free wells] (inactive) |
| Cc1cc(C)cc(NC(=S)NC2CC3CCCC(C2)N3Cc2cccs2)c1 (stereo not given) | 5.54 (active) |
